# Experimental data collected from several papers.
# Each line is one published result; the experiments were not run side by side.
# Target: Serine/threonine-protein kinase mTOR (MTOR, Homo sapiens, UniProt P42345)
Compound,effect on,mode,technique,concentration,quantity,value
CC(C)c1ccc(NC(=O)c2cccs2)c(-c2nc3ccccc3[nH]c2=O)c1,enzyme activity,inhibitor,,1 µM,activity vs control,85%
CC(C)(C)c1nc(-c2cccc(NS(=O)(=O)c3c(F)cccc3F)c2F)c(-c2ccnc(N)n2)s1,enzyme activity,inhibitor,radiometric,1 µM,remaining activity,99%
CNCc1ccc(-c2cc(-c3nc(-c4ccc(S(=O)(=O)C(C)C)cc4)cnc3N)on2)cc1,enzyme activity,inhibitor,,0.4 µM,inhibition,0%
CCc1ccccc1C(=O)Nc1n[nH]c2c(C)c(F)c(C3C(C#N)=C(C)N(C)C(C)=C3C#N)cc12,cell-free assay,,competition with immobilised ligand,1 µM,remaining binding,100%
N[C@@H]1CCN(c2nccc(-c3cnn4ncccc34)n2)C1,binding,,,1 µM,remaining binding,99%
Cc1cnc(NC2CCOCC2)nc1-n1cnc(C(=O)NC(CN)c2cc(F)cc(Cl)c2)c1 (centres unmarked),enzyme activity,inhibitor,radiometric,1 µM,remaining activity,82%
O=C(CSc1nc2nccnc2c(=O)n1CCc1ccccc1)Nc1nccs1,enzyme activity,inhibitor,,10 µM,inhibition,4%
Nc1ncnc2occ(-c3ccc(NC(=O)Nc4cc(C(F)(F)F)ccc4F)cc3)c12,enzyme activity,inhibitor,,20 µM,remaining activity,74%
COCCOc1nc(-c2ccc(Cl)nc2)nc2c1CN(C(=O)c1ncn3ccccc13)CC2,cell-free assay,,competition with immobilised ligand,0.1 µM,remaining binding,97%
CCCOc1ccc(OC)c(F)c1C(=O)c1ccc(C(=O)N[C@@H]2CNC[C@H]2NC(=O)c2ccc3[nH]ncc3c2)cc1,enzyme activity,inhibitor,,10 µM,remaining activity,86%
CN([C@@H]1CCc2c(CC(=O)O)c3ccccc3n2C1)S(=O)(=O)c1ccc(F)cc1,cell-free assay,,competition with immobilised ligand,1 µM,remaining binding,100%
COc1cc2ncnc(Nc3ccc(Oc4ccccc4)cc3C)c2cc1OC,enzyme activity,inhibitor,,1 µM,inhibition,1%
COc1ccc2c(c1)O[C@@H](c1ccc(OC)c(OC)c1)C[C@H]2NC(=O)C1(c2ccc3c(c2)OC(F)(F)O3)CC1,cell-free assay,,competition with immobilised ligand,1 µM,remaining binding,100%
CN1CC(Oc2cnc(C#N)cc2-c2ccn3nc(NC(=O)C4CC4)cc3c2)C1,enzyme activity,inhibitor,,1 µM,inhibition,1%
Cc1noc([C@H]2C[C@@H](c3ccc(C(F)(F)F)cc3)CN(C(=O)N3CCS(=O)(=O)C3)C2)n1,cell-free assay,,competition with immobilised ligand,1 µM,remaining binding,92%
CC(C)CCn1c(SCC(=O)Nc2ccccc2C(F)(F)F)nc2nccnc2c1=O,enzyme activity,inhibitor,,10 µM,inhibition,< 20%
C=CC(=O)Nc1cc(Nc2nccc(Nc3cc(Cl)c(F)cc3C(C)(C)O)n2)c(OC)cc1N1CC[C@@H](N(C)C)C1,enzyme activity,inhibitor,,1 µM,inhibition,6%
